PMC3190289 (Clinical and Experimental Gastroenterology, 2011)
Where two headings read alike, the source gives them in different places.

Legend:
[1] = Plasma pharmacokinetics after single oral doses in healthy subjects; format: in vivo, human; details: for Subjects with detectable plasma concentrations: single oral dose; for AUC values in CYP2C19 poor metabolizers relative to overall means: two CYP2C19 poor metabolizer subjects
[2] = Safety analysis: treatment-emergent adverse events after single doses; format: in vivo, human; details: healthy subjects; for Incidence of treatment-emergent adverse events: single-dose administration
Method in brief: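 Open-label two-period crossover in 44 subjects aged 20–54. Each period gave one oral dose after an overnight fast of at least 8 h, with a 60-min postdose fast; washout at least 7 days. All dosed subjects were analysed. A treatment-emergent AE started or worsened after first dose and within 30 days of last dose. Terms were coded to MedDRA 13.1 system organ class and preferred term; the investigator judged relatedness. Results were summarised descriptively per regimen.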

[3] = cited from earlier work
[4] = tested on: intragastric pH; details: cited from earlier work
[5] = postdose, single dose 60 mg, healthy subjects

Row | Compound | Subjects with detectable plasma concentrations ([1]; 12 hours postdose) | Subjects with detectable plasma concentrations ([1]; 16 hours postdose) | Subjects with detectable plasma concentrations ([1]; 24 hours postdose) | Time of first peak of mean plasma concentration-time curve [1, 5] | Time of second peak of mean plasma concentration-time curve [1, 5] | AUC values in CYP2C19 poor metabolizers relative to overall means [1] | Adverse events considered related to the study drug by the investigator ([2]; single dose) | Incidence of flatulence ([2]; single dose) | Incidence of headache ([2]; single dose) | Incidence of joint injury ([2]; single dose) | Incidence of treatment-emergent adverse events [2] | Time of first peak of plasma concentration-time profile ([3]; after administration) | Half-life [3] | Time of second peak of plasma concentration-time profile ([3]; postdose) | Percentage of time with intragastric pH > 4 ([4]; 0–24 hours after the same dose (60 mg)) | Adverse events reported by two or more subjects ([2]; single dose) | Increase in bioavailability at steady state ([3]; after five days of once-daily dosing) | Time of maximum plasma concentrations ([3]; postdose) | Percentage of time with intragastric pH > 4 ([4]; 0–24 hours after the same dose (40 mg), ref 10) | Percentage of time with intragastric pH > 4 ([4]; 0–24 hours after the same dose (40 mg), ref 12)
1 | Cc1c(OCC(F)(F)F)ccnc1C[S@@+]([O-])c1nc2ccccc2[nH]1 [dexlansoprazole] | 100% | 88% | 63% | approximately 2 hours | ~5 h | substantially higher | only one adverse event (nausea) | 5% | 9% | 5% | 21% | 1 to 2 h | 1 to 2 h | 4 to 5 h | approximately 60% | – | – | – | – | –
2 | COc1ccc2nc([S@@+]([O-])Cc3ncc(C)c(OC)c3C)[nH]c2c1 [esomeprazole] | 80% | 39% | 9% | – | – | substantially higher | – | – | – | – | 14% | – | – | – | – | No adverse event | ~2.5 fold | approximately 1.6 hours | 54% | 52%
